The values below come from PMC6336391 (Journal of the American Chemical Society, 2018).

Data set [1] relates to TNF-α. As to conditions: RAW 264.7 murine macrophages; cited from earlier work.
In data set [2] the test system is RAW 264.7 murine macrophage cells. In words: MTT cytotoxicity in RAW 264.7 cells with added BSA. Format: cell-based. The essentials:
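MTT viability assay in murine RAW 264.7 macrophages with added bovine serum albumin. Test compounds were screened under both non-illuminated and illuminated conditions.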

Another data set concerns A549 cells. The experiment in a line: MTT toxicity in A549 cells with added BSA. It is filed as cell-based, human. The settings on record: BSA 0.6 mM. The essentials: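 MTT viability assay in human A549 alveolar adenocarcinoma cells with added BSA (0.6 mM). Test compounds were tested under non-illuminated and illuminated conditions. Percent viability was plotted against concentration. IC50 was fitted by four-parameter nonlinear regression, only where viability fell by at least 50%.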

The test system of data set [3] is TNF-α. In words: Suppression of LPS-induced TNF-α production in RAW 264.7 cells. It is filed as cell-based, murine. As to conditions: BSA 0.6 mM; for effect on TNF-α: LPS 1 μg/mL. The essentials:
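RAW 264.7 murine macrophages with added BSA (0.6 mM) and test compound, kept either illuminated or dark. Plates were then treated with LPS (1 μg/mL final) for 1 h. TNF-α in each well's supernatant was measured by commercial ELISA. Means ± SEM from three independent experiments. Two-way ANOVA with Tukey post hoc tests against the LPS control and illuminated versus dark.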

Data set [4] addresses T1, bovine serum albumin (Bos taurus, UniProt P02769). The settings on record: 22 °C, cited from earlier work.
A further data set concerns HUVECs. In words: MTT cytotoxicity in normal human cells. It is filed as cell-based. The settings on record: up to 100 μM.
The target in data set [5] is T1, bovine serum albumin. The experiment in a line: Bovine serum albumin binding by tryptophan fluorescence quenching.
The mark [6] stands for this setting: read-out: IC50 RAW 264.7, non-illuminated.
Where [7] appears, read: read-out: IC50 A549, non-illuminated.

Values joined by “and” are separate entries in the source; they are usually repeats but may differ in a detail not shown here. Equal values may be shown once. Read-outs that look alike come from different tables or passages of the source.

T1 sequence (P02769 25-607): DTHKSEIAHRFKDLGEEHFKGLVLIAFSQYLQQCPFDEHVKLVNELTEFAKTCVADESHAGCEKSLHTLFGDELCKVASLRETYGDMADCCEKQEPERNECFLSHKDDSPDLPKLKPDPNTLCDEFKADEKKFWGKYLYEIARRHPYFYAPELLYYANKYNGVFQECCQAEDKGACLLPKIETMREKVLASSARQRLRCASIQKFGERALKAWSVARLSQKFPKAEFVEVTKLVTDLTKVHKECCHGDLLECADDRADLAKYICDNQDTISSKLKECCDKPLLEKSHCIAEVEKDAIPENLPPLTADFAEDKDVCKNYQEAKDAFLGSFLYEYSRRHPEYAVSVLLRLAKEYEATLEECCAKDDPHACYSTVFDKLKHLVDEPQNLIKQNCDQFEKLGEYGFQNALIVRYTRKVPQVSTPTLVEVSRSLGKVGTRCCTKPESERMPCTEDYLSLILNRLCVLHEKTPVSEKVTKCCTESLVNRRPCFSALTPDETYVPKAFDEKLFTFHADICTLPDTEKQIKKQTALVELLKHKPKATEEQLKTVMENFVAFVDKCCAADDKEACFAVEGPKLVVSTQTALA

“BSA-Ru(CO)2 conjugate: adduct formed by albumin binding of CORM-3”: in the data set with TNF-α [1], the “concentration at which effects on TNF-α expression start” value is 4.5 µM.

As for `O=C(Nc1cc2ccccc2cc1C(=O)O)c1ccccc1` [Compound 3, 3-(benzoylamino)-2-naphthalenecarboxylic acid], the IC50 (commonly the point on the concentration scale where inhibition reaches its midpoint) in data set [2] (Mus musculus, RAW264.7, read-out: IC50 RAW 264.7, non-illuminated) was over 100 µM; in data set [2] (setting [6]), over 100 µM; with A549 cells (Homo sapiens, A549, read-out: IC50 A549, non-illuminated), over 100 µM; with A549 cells (setting [7]), over 100 µM. Besides, the “IC50 A549 (illuminated)” value in the data set on A549 cells (visible light illumination (in situ CO release)) is “non-toxic”. Also, in the data set on TNF-α [3] (illuminated), the “effect on TNF-α” value is on record as “lack of any effect”.

`O=c1c(O)c(-c2ccccc2)oc2cc3ccccc3cc12` [Flav-1, 3-hydroxybenzo[g]flavone, reference compound]: at bovine serum albumin [4] (in the presence of ibuprofen), the “Ka (ibuprofen)” value was 2600 M⁻¹. Moreover, the “Ka (warfarin)” value at bovine serum albumin [4] (in the presence of warfarin) is 360 M⁻¹. Besides, the “IC50 RAW 264.7” value in data set [2] (non-illuminated) is listed as “nontoxic”. The IC50 in data set [2] (setting [6]) was over 100 µM; in the data set on A549 cells (setting [7]), 82 µM and 81.9 µM. In addition, the cell viability entry in the data set on HUVECs is recorded as “greater than 50%”.

For the molecule `NCC(=O)O.[C-]#[O+].[C-]#[O+].[C-]#[O+].[Cl][Ru]` [CORM-3], the “concentration at which effects on TNF-α expression start” value in the data set with TNF-α [1] was 10 µM.

3-hydroxybenzo[g]quinolone [Compound 1]: the IC50 in data set [2] (setting [6]) was 40.2 ± 1.44 µM; in the data set on A549 cells (setting [7]), over 100 µM. Moreover, in the data set on HUVECs, the cell viability result was “greater than 50%”. The “KSV (binding constant with BSA)” value at bovine serum albumin [5] (22 °C, 4% DMSO:Tris buffer pH 7.4, 0.1 M NaCl) worked out at 2.9e+06 M⁻¹. In addition, the “Ka (ibuprofen)” value on bovine serum albumin [5] (22 °C, in the presence of ibuprofen (Site II)) worked out at 980000 M⁻¹. Further, the “Ka (warfarin)” value at bovine serum albumin [5] (22 °C, in the presence of warfarin (Site I)) is 610000 M⁻¹. For the same molecule, the “fold stronger binding to BSA than Flav-1” value on bovine serum albumin [5] (relative to Flav-1) is recorded as “approximately 900 fold”. For the same molecule, in the data set with TNF-α [3] (80 nM, illuminated (blue LED array, 1 hr), LPS 1 μg/mL 1 h), the TNF-α level result was “almost completely suppressed”. Besides, the “effect on TNF-α” value in the data set with TNF-α [3] (non-illuminated) is given as “dose-dependent decrease”.
